Shown are actives, neighbours in structure and some others; about 3.4% of the full set was active somewhere.
Cl transport mod – KCC2 (human) Cl- transport modulation | Q9H2X9 | KCC2 cells, thallium flux FluoZin-2 fluorescence | 190,000 tested, 2.2% active | AID 1456 | B-score of Tl+ flux slope (higher = more flux/activation; lower = inhibition) at 10 µM;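 active = thallium flux slope and its plate-corrected score both differing from the plate sample mean at a set confidence after two filtering rounds, in either direction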;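 also: slope of fluorescence scaled to starting intensity during 10 to 20 s after thallium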
PKD1 kinase inh – inhibitors of human PKD1 kinase; 200,000 tested, 0.056% active; PKD1 kinase fluorescence polarization assay; inhibition, % (no concentration beside the values); AID 797; Q15139; in the data active = inhibition above about 50%
Redox H2O2 prof – compounds producing H2O2 with reducing agent – biochemical, NIH compound library profiling, artefact control for MLSCN library redox annotation, primary screen. AID 878. 200,000 tested, 0.03% active. DTT-dependent redox cycling H2O2, phenol red/HRP absorbance; 100% = 100 µM peroxide control, 0% = buffer. activation, % at 10 µM;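 active = activation of at least 50% relative to the plate's high and low controls in the primary single-dose screen; inactive = activation below 50%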;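 also: compound incubated with DTT at 0.8 mM final as the reducing agent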
ROMK primary – modulators of human ROMK potassium channel; 130,000 tested, 2% active; B-score at 10 µM; P48048; AID 1918; Tet-inducible ROMK, thallium flux fluorescence; actives lie on both sides;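 active = signal ratio slope over the read window, or its plate-corrected B-score, at least 3 SD from the plate mean, either direction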;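 also: B-score of the F/F0 ratio slope over 7 to 12 s after thallium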
Target sequence (P48048 whole entry, looked up): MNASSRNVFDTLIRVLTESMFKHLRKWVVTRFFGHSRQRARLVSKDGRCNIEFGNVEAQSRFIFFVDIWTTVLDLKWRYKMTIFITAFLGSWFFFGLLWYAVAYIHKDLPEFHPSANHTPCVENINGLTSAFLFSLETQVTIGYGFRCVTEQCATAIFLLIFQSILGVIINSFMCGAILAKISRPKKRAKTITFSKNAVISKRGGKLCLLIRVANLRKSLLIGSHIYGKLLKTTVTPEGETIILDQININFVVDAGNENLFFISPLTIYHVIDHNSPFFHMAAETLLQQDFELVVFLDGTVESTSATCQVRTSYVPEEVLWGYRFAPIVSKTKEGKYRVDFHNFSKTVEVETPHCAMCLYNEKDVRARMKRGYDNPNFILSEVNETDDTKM
p97 inhibitor – blocks human p97 ATPase activity | inhibition, % at 8 µM | recombinant p97 ATPase, Kinase-Glo ATP luminescence, 3 h | 220,000 tested, 0.42% active; in the data active = inhibition above about 15%;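 also: 0% = DMSO vehicle and 100% = wells lacking enzyme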
MDM2 E3 inh – inhibitors of human Mdm2 E3 ubiquitin ligase; Q00987; cell-based MDM2 ubiquitination luciferase reporter, 2 h; 0 = plate control, 100 = twice control, blank-subtracted; signal enhancement, % at 5 µM; 210,000 tested, 0.11% active; AID 1230;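 active = signal enhancement of 30% or more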;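 also: luminescence tracks abundance of the self-degrading MDM2-luciferase fusion protein; higher signal means inhibition of MDM2 E3 ligase activity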
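Material: stable MDM2–luciferase fusion reporter cells / Quantity: 2000 cells/well / Dosing: single 5 µM compound dose, 0.2% final DMSO / Buffer or medium: DMEM / Schedule: 4 h cell settling then 2 h compound exposure, 37 °C / Detection: luminescence with SteadyLite reagent, 15 min at room temperature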
KCC2 secondary – confirmation of human KCC2 transport modulators | shares compounds with Cl transport mod | HEK293-KCC2, thallium flux, FluoZin2 fluorescence; stronger effect = higher value | normalised thallium flux (F/F0 slope) at 10 µM | 3,700 tested, 15% active | AID 1713;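 active = thallium flux slope above the same plate's solvent-only control mean plus 3 SD; inconclusive = the two replicate wells disagree; inactive = no significant difference from solvent-only control wells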
KCC2 bumet counter – thallium flux despite bumetanide block in KCC2 cells, secondary assay 3. HEK293-KCC2 + bumetanide/ouabain, thallium flux FluoZin2; stronger effect = higher value. AID 1714. normalized thallium flux at 10 µM. 3,700 tested, 49% active. shares compounds with Cl transport mod;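 active = thallium entry rate above the same plate's blocked-transporter control wells by more than 3 SD; inconclusive = the two repeat wells disagree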;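 also: raw slope of fluorescence over initial fluorescence between 10 and 20 s after thallium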
KCC2 sec2 – KCC2 (human) modulation, second secondary assay. HEK293-KCC2, thallium flux FluoZin2 fluorescence; actives lie on both sides; F/F0 rise rate, 10–20 s post-thallium. shares compounds with Cl transport mod. 3,700 tested, 23% active. normalized thallium flux at 10 µM. AID 1715;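 active = thallium flux slope more than 3 SD above or below the plate's solvent-only control mean, mostly below; inconclusive = the two repeat wells disagreed; inactive = no significant shift from solvent-only controls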;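 also: raw slope with 0.1% DMSO as baseline and bumetanide as block control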
HEK293 Tl flux – acts in parental HEK cells, KCC2 counter-screen; shares compounds with Cl transport mod; HEK293 parental cells, thallium flux FluoZin2, ouabain; baseline-ratio fluorescence slope, 10–20 s after thallium; thallium flux rate (normalised fluorescence) at 10 µM; 3,700 tested, 46% active; AID 1716;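 active = thallium flux rate significantly above the same plate's solvent-only control wells, beyond their mean plus 3 SD; inconclusive = the two replicate wells gave conflicting results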
KCC2 ouabain – KCC2 (human) modulation, ouabain retest; raw Tl+ flux slope (below DMSO = inhibition, above = activation) at 10 µM; 3,700 tested, 48% active; HEK293-KCC2, thallium flux FluoZin2 fluorescence; bidirectional: low = inhibitor, high = activator; shares compounds with Cl transport mod;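 active = thallium flux slope beyond 3 SD from same-plate DMSO control mean in most replicates, usually higher, sometimes lower; inconclusive = repeat tests gave conflicting results; inactive = no significant difference from controls in most replicates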;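 also: slope of initial-normalized fluorescence between seconds 10 and 20 after thallium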
HEK293 Tl flux2 – parental HEK flux effect, counter-screen 2; shares compounds with Cl transport mod; HEK293 parental, thallium flux FluoZin-2 fluorescence slope; thallium flux slope at 10 µM; 3,700 tested, 33% active;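 active = thallium flux slope above the same plate's solvent-control mean plus 3 SD in both duplicate wells; inconclusive = duplicate wells that disagreed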;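 also: run without ouabain in cells lacking the KCC2 cotransporter; slope of fluorescence scaled to its starting value between 10 and 20 s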
* hit, by the source's call; ? = inconclusive; · = not tested or not shown.

SMILES	Cl transport mod	PKD1 kinase inh	Redox H2O2 prof	ROMK primary	p97 inhibitor	MDM2 E3 inh	KCC2 secondary	KCC2 bumet counter	KCC2 sec2	HEK293 Tl flux	KCC2 ouabain	HEK293 Tl flux2
CSC(=NCc1ccc(F)cc1)NS(=O)(=O)c1cccs1	-3.77*	7.5	0.2	-0.386	8.1	-10.4	0.00866	?	0.0252*	0.00413	0.0151*	0.0111
Nc1cc(OCC(F)(F)F)cc([N+](=O)[O-])c1	0.676	-4.3	-0.3	0.0271	-0.6	-3.0	·	·	·	·	·	·
N=c1c(C(=O)NCc2ccco2)cc2c(=O)n3ccccc3nc2n1CCc1ccccc1	·	-7.2	-3.9	-0.619	-3.5	·	·	·	·	·	·	·
CN(CCO)c1nc(N)c2c(N)nc3c(c2c1C#N)CC(=O)N3Cc1cccs1	-1.55	-1.0	-1.5	-0.775	2.9	-20.5	·	·	·	·	·	·
O=C(Cn1cnc2c(nnn2Cc2ccc(F)cc2)c1=O)NCc1ccco1	-4.53*	-1.9	0.9	0.0133	-0.5	-20.2	0.00686	0.00483	0.0236*	0.00745	0.0166*	0.0105
CC1CCN(C(=O)CSc2nnc(Cn3c(=O)sc4ccccc43)n2C)CC1	2.63	20.2	-0.3	·	0.8	-12.6	·	·	·	·	·	·
C/C(=N\NC(=O)c1ccc(-c2ccccc2)cc1)C1C(=O)c2ccccc2C1=O	0.93	2.7	-0.3	0.618	7.2	-6.5	·	·	·	·	·	·
O=C(CSc1nnc(-c2cccs2)n1CC1CCCO1)c1cc2ccccc2o1 (centres undefined)	-3.28*	-8.6	2.8	-0.696	3.6	-12.4	0.00584	0.0049	0.0267	0.00705	0.0166	0.0098
COc1ccccc1N1CCN(C(=O)Oc2ccccc2)CC1	·	-1.8	-0.1	0.922	-4.9	-24.2	·	·	·	·	·	·
COc1ccccc1NC(=O)c1ccc(NC(=O)CN2CCN(C(=O)c3ccco3)CC2)cc1	0.36	-0.3	0.0	0.221	1.9	-11.7	·	·	·	·	·	·
C=C(C)COc1ccc(-c2[nH]ncc2-c2ccc(OC)cc2)c(O)c1	0.981	·	·	·	10.1	-9.3	·	·	·	·	·	·
N#CCCN(Cc1cccnc1)C(=S)NC(=O)c1ccc(S(=O)(=O)N2CCCC2)cc1	0.293	-5.1	0.8	0.012	4.2	-8.3	·	·	·	·	·	·
CCC(=O)c1cc(F)c(N2CCN(C(=O)Cc3ccccc3)CC2)cc1C	-2.88*	-6.5	2.8	·	0.0	2.9	0.00744	0.0053	0.0325	0.00737	0.0178*	?
C/C(=N\NC(=O)CNc1cccc(C(F)(F)F)c1)c1ccc(Br)cc1	-0.0464	-8.6	1.0	0.064	7.5	-13.8	·	·	·	·	·	·
CCOc1ccc(N(C(C)C(=O)Nc2ccc(OC)cc2)S(C)(=O)=O)cc1 (centres undefined)	-5.01*	-5.4	2.5	·	5.8	-7.3	0.0153	0.00458	0.0285	0.00726	0.015	0.0105
COc1ccc(C(=O)CSc2nnc(-c3ccccc3)o2)cc1	-2.16	8.7	-0.1	0.0725	0.5	4.8	·	·	·	·	·	·
CCOC(=O)c1c(NC(=O)Cn2cnc([N+](=O)[O-])n2)sc(C)c1C	1.09	5.5	0.3	0.604	5.4	2.8	·	·	·	·	·	·

Source: PubChem (several laboratories)
